# Entries after “also recorded” stand apart in the source; their conditions may differ.
# Columns and labels:
# mouse DRG neurons [1] = test: Rotenone-induced axonal degeneration; type: cell-based
# Procedure, shortened: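 Mouse DRG cultures at 6–7 DIV received 25 µM rotenone, either continuously or as 1- or 3-h pulses removed by gentle 3× rinsing. Test compound at 30 µM was given either as 2-h pretreatment or immediately after rotenone removal. Axonal fragmentation scored 48 h after rotenone onset; n = 4.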
# mouse DRG neurons [2] = test: Video time-lapse analysis of individual axonal blebs after rotenone pulse; type: cell-based
# Procedure, shortened: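 Mouse DRG cultures given a 3-h pulse of 25 µM rotenone, rinsed, ± 30 µM test compound, then imaged brightfield every 15 min at 20X for 48 h. A blinded observer identified blebs at 3 h, tracked them back to confirm origin from healthy axons, then forward until fragmentation, resolution or end. Data analysed by Kaplan-Meier, with percentages taken at 48 h.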
# [3] = tested on: human iPSC-derived motor neurons; test: Axon fragmentation after axotomy in human motor neurons; type: cell-based
# Procedure, shortened: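 Human iPSC-derived motor neurons spotted at 10,000 cells/well on poly-D-lysine/laminin in Complete Maintenance Medium + 5 µM DAPT; assay at 14 DIV. Test compound diluted from 10 mM DMSO stock (final DMSO 0.3%), pretreated 2 h before injury. Axons cut manually with micro-surgical blade and examined for fragmentation 16 h post-axotomy.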
# mouse DRG axons = test: Mitochondrial membrane potential by TMRM fluorescence; type: cell-based
# Procedure, shortened: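 Mitochondrial membrane potential in mouse DRG axons read live as TMRM fluorescence; cells were then rinsed, fixed in 1% paraformaldehyde and immunostained for βIII-tubulin. Axotomy arm: 10 µM test compound. Rotenone arm: 3-h pulse of 25 µM rotenone, rinsed 3×, 30 µM test compound immediately afterward, imaged 48 h after rotenone onset; n = 4.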
# CD38 = target: T1, CD38 (Homo sapiens, UniProt P28907); test: Biochemical selectivity panel
# T1 sequence (P28907 1-300): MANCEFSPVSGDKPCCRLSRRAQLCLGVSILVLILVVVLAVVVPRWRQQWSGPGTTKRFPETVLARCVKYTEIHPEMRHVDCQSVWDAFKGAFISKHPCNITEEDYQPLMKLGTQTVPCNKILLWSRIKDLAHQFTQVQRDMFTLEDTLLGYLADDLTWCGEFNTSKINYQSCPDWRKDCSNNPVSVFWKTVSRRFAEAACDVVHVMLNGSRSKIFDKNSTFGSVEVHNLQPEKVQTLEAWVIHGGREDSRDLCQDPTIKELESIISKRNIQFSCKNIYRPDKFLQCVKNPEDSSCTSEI
# [4] = tested on: axotomized mouse dorsal root ganglia (DRG) axons; test: Axonal metabolites; type: cell-based; conditions: axonal lysates after axotomy, dose dependent
# Procedure, shortened: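 Mouse E13.5 DRG neurons spotted at 100,000 cells/well; test compound present at graded concentrations; all axons severed around the soma cluster at DIV6. After 4 h, cell bodies removed on ice; axons extracted in 50% MeOH with chloroform partition, then lyophilized. cADPR and NAD+ quantified by online SPE-LC-MS/MS with 2-chloroadenosine internal standard against synthetic standard curves. Reported as ng/100,000 cells; n = 3/condition.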
# mouse DRG neurons [5] = test: NfL release in response to rotenone; type: cell-based; conditions: 25 μM rotenone
# Procedure, shortened: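 Culture supernatants from mouse DRG neurons exposed to 25 µM rotenone, either continuously sampled over time or as 1- or 3-h pulses with collection at 48 h. Neurofilament light measured by NF-Light ELISA per the kit instructions.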
# mouse DRG neurons [6] = test: Axonal cADPR after 3-h rotenone pulse; type: cell-based; conditions: 3 h 25 μM rotenone, rinse, then 4 h compound
# Procedure, shortened: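 Mouse DRG cultures given a 3-h pulse of 25 µM rotenone, rinsed, then test compound added. Axonal metabolites extracted on ice: cell bodies removed, 50% MeOH, chloroform partition, lyophilization. cADPR measured by SPE-LC-MS/MS with 2-chloroadenosine internal standard against synthetic standard curves; reported as ng/100,000 cells.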
# [7] = tested on: axotomized mouse DRG neurons; test: Axon degeneration; type: cell-based; conditions: for axonal protection after axotomy: WT mouse DRG, 16 h post-axotomy
# Procedure, shortened: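 Mouse DRG from E13.5 C57BL/6J embryos, trypsin/EDTA-dissociated (37°C, 30 min), spotted at 5,000 cells/well on poly-D-lysine/laminin; assay at 6–7 DIV. Test compound diluted from 10 mM DMSO stock (final DMSO 0.3%), pretreated 2 h unless added after injury (e.g. 30 µM at set times). Axons cut manually with micro-surgical blade and scored for fragmentation 16 h post-axotomy.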
# [8] = target: T2, constitutively active SAM-TIR protein of human SARM1 (Homo sapiens, UniProt Q6SZW1); test: SAM-TIR NADase assay; type: biochemical
# T2 sequence (Q6SZW1 409-700): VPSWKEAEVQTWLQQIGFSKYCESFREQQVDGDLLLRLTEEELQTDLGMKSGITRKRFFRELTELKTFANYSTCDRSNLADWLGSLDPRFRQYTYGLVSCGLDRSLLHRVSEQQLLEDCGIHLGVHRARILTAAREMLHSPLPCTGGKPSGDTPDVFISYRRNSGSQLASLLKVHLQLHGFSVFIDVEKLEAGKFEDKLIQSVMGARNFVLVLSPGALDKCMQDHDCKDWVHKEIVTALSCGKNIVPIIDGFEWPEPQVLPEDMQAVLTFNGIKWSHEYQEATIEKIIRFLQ
# mouse DRG somas = test: Neuronal cell death after rotenone pulse; type: cell-based; conditions: WT DRG, 25 µM rotenone, 48 h
# Procedure, shortened: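 Live mouse DRG cultures exposed to 25 µM rotenone for 48 h, then stained 20 min with 0.25 µM Cytotox Green (dead cells) and 1 µM Cytolight red. Imaged by IncuCyte at 20X, 9 fields/well; bright-field gave total cell counts and green fluorescence gave dead somas.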
# [9] = 30 μM added after 3-h pulse of 25 μM rotenone
smiles,measurement,setting,value
"Ic1cccc2cnccc12 [DSRM-3716, 5-iodoisoquinoline]",protection from rotenone-induced axonal degeneration (pretreatment),"mouse DRG neurons [1]; 25 μM rotenone, 48 h, 30 μM compound",prevented axonal degeneration to the same extent as protection observed in SARM1^−/− neurons; also recorded: robust protection
same,"protection from fragmentation, compound added after rotenone pulse","mouse DRG neurons [1]; 3-h pulse 25 μM rotenone, 30 μM compound immediately after removal, 48 h",protected axons from fragmentation
same,axonal blebs induced by rotenone that fragmented (transected),mouse DRG neurons [2]; [9],10%
same,axonal blebs induced by rotenone that remained,mouse DRG neurons [2]; [9],30%
same,protection from fragmentation after axotomy,[3],dose-dependent protection
same,TMRM fluorescence (mitochondrial viability) after axotomy,"mouse DRG axons; 10 μM, axotomy",preserved TMRM fluorescence; also recorded: maintained viable functional mitochondria
same,mitochondrial function by TMRM after rotenone pulse,"mouse DRG axons; 3-h pulse 25 μM rotenone, 30 μM compound after removal, 48 h",preserved mitochondrial function
same,inhibitory activity against CD38,CD38,no inhibitory activity
same,preservation of NAD+ after axotomy,[4],substantial preservation of NAD^+
same,NfL release into culture supernatant in response to rotenone,mouse DRG neurons [5],can be prevented
same,axonal levels of cADPR after rotenone pulse,mouse DRG neurons [6],reduced axonal levels of cADPR
same,additional axonal protection in SARM1−/− neurons,"[7]; SARM1−/− DRG, 30 µM, axotomy",did not provide benefit beyond the robust protection observed with SARM1 genetic loss of function
same,axonal protection after axotomy,[7],protected axons
same,"axonal protection, inhibitor added after injury",[7]; added 5 h post-axotomy,robustly protected
"Oc1cccc2cnccc12 [compound 3, 5-hydroxyisoquinoline]",IC50,[8],2600 nM
"O=C(c1cc(Cc2n[nH]c(=O)c3ccccc23)ccc1F)N1CCN(C(=O)C2CC2)CC1 [olaparib, reference compound]",axonal protection after axotomy,[7],no protection of injured axons
"C=C(C)[C@H]1Cc2c(ccc3c2O[C@@H]2COc4cc(OC)c(OC)cc4[C@@H]2C3=O)O1 [rotenone, reference compound]",axonal degeneration after rotenone pulse,"mouse DRG neurons [1]; 25 μM rotenone removed after 1 h, examined at 48 h",~ 70%
same,blebs transected after rotenone removal,"mouse DRG neurons [2]; 3-h pulse 25 μM rotenone, by 18 h",95%
same,blebs fragmented after rotenone removal,"mouse DRG neurons [2]; 3-h pulse 25 μM rotenone, by 48 h",100%
same,neuronal cell death (dead somas) caused by rotenone,mouse DRG somas,approximately 60%
